Laboratory results as given in PMC10718585 (RSC Medicinal Chemistry, 2023).

Experiments:
[1] = tested on: U87, T98 and bEnd.3 cells; test: PrestoBlue cell viability screen, cell line not given; type: cell-based; conditions: BEND3, 120 h
Procedure, shortened: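 bEnd.3 cells, grown in DMEM with 10% FBS and 2 mM L-glutamine, seeded at 1 × 10^4 per well. After 48 h at 37 °C/5% CO2 the medium was replaced and 20× compound dilutions in DMEM added (3–30 μM 3-point or 0.03–30 μM semi-log 7-point). DMSO 0.1% v/v served as untreated control. After 5 d, PrestoBlue was added for 60–90 min (ex 540/em 590 nm). EC50 came from a four-parameter logistic fit, minimum constrained to zero, normalised to untreated cells.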

LCK = LCK (Homo sapiens, UniProt P06239); test: Z′-LYTE kinase inhibition; type: biochemical; conditions: 3-point dose–response (0.1, 1, 10 μM), ATP Km app
Procedure, shortened: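 Z′-LYTE FRET assay: a peptide substrate tagged with a FRET pair, with protease cleavage distinguishing phospho from non-phospho peptide, read ratiometrically. Wild-type kinase was tested at 0.1, 1 and 10 μM in duplicate, with 1% DMSO and ATP at apparent Km. 100% inhibition was set without ATP; 0% used a synthetically phosphorylated substrate peptide. IC50 came from the dose-response curve.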

T98 cells = test: PrestoBlue dose–response cell viability assay, 5 d; type: cell-based, human; conditions: T98 versus U87 and bEnd.3, 3-point screen
U87 cells = test: PrestoBlue dose–response cell viability assay, 5 d; type: cell-based, human; conditions: U87, 3-point screen

LCK, sequence (P06239 whole entry): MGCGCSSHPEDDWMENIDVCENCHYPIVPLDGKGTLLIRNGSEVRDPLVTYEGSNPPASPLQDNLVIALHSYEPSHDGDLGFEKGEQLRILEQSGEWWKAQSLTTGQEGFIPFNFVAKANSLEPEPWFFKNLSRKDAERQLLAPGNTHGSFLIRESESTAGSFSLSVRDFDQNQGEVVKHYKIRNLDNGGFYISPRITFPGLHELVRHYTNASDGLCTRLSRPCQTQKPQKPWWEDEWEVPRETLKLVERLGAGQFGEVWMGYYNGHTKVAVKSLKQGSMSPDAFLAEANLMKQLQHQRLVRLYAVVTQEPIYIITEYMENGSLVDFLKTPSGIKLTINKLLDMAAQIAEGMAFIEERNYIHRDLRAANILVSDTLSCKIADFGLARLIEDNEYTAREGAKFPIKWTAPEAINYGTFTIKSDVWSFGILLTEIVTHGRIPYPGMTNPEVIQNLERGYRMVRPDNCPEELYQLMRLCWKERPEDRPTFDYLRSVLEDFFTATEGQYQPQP

Compound | antiproliferative selectivity profile (T98 cells) | also measured
CC1CCN(CC#Cc2nn(CC3CCCC3)c3ncnc(N)c23)CC1 [A3] | – | EC50 [1]: < 30 µM
CN(C)C1CCN(CC#Cc2nn(C3CCCC3)c3nc(NCc4ccccc4)ncc23)C1 (stereo not shown) [B58, N-Benzyl-1-cyclopentyl-3-(3-(3-(dimethylamino)pyrrolidine-1-yl)prop-1-yn-1-yl)-1H-pyrazolo[3,4-d]pyrimidin-6-amine] | – | IC50 (LCK): 2.27 µM
CCOC(=O)C1CCN(CC#Cc2nn(CC3CCCC3)c3nc(NC)ncc23)CC1 [B22] | selective antiproliferative profile against the T98 cell line | –
CNc1ncc2c(C#CCN3CCCCCC3)nn(CC3CCCC3)c2n1 [B21] | selective antiproliferative profile against the T98 cell line | –
CNc1ncc2c(C#CCN3CCC(NC(C)=O)CC3)nn(CC3CCCC3)c2n1 [B16] | selective antiproliferative profile against the T98 cell line | –
Cn1nnc2c(C(N)=O)ncn2c1=O [TMZ, temozolomide] | – | antiproliferative activity (U87 cells): some level of antiproliferative activity
CCOC(=O)N1CCN(CC#Cc2nn(CC3CCCC3)c3nc(NC)ncc23)CC1 [B23] | selective antiproliferative profile against the T98 cell line | –
